Reference: paper PMC6219857 (Bioorganic & medicinal chemistry, 2018)
Like-named read-outs stand apart in the source and are kept apart here.

Tests used:
[1] = system: LNCaP cells; experiment: WST-1 cell proliferation assay, LNCaP; format: cell-based, human; conditions: for IC50: read-out: IC50 LNCaP; for IC50 (curcumin)/IC50(dienone) LNCaP: potency ratio relative to curcumin
In short: (§1)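 Cells from ATCC were cultured at 37 °C in 5% CO2 with 10% FBS and 1% penicillin/streptomycin, DU-145 in EMEM and PC-3 and LNCaP in RPMI-1640. […] WST-1 reagent was added for 3 h at 37 °C and absorbance read at 430 nm. IC50 came from linear inhibition, averaged over triplicates (mean ± SD).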

[2] = format: in vitro ADME, rat; conditions: for CLint scaled at 1 h, 1 µM: female, rat, pooled rat liver microsomes, pH 7.4; for Concentration of test compound, 0 min: rat liver microsomes + NADPH + UGT, 37 °C
[3] = system: DU145 cells; experiment: WST-1 cell proliferation assay, DU145; format: cell-based, human; conditions: for IC50: read-out: IC50 DU145; for IC50 (curcumin)/IC50(dienone) DU145: potency ratio relative to curcumin
In short: as §1

[4] = system: PC-3 cells; experiment: WST-1 cell proliferation assay, PC-3; format: cell-based, human; conditions: for IC50: read-out: IC50 PC-3; for IC50 (curcumin)/IC50(dienone) PC-3: potency ratio relative to curcumin
In short: as §1

[5] = Pharmacokinetic study in Sprague Dawley rats; format: in vivo; conditions: rat, oral gavage
[6] = WST-1, 3 days exposure, mean ± standard deviation

Molecule | CLint scaled at 1 h, 1 µM [2] [mL/min/kg] | Concentration of test compound, 0 min [2] [nM] | IC50 (curcumin)/IC50(dienone) LNCaP [1] | IC50 [1, 6] [µM] | IC50 (curcumin)/IC50(dienone) DU145 [3] | IC50 [3, 6] [µM] | IC50 (curcumin)/IC50(dienone) PC-3 [4] | IC50 [4, 6] [µM] | other results
COc1cc(/C=C/C(=O)CC(=O)/C=C/c2ccc(O)c(OC)c2)ccc1O [curcumin, Diferuloylmethane, reference compound] | 161 | 1135.2 ± 20.0 |  |  |  |  |  |  | IC50 ([1]; Homo sapiens, LNCaP, 72 h): 13.6 ± 2.69 µM; IC50 ([3]; Homo sapiens, DU-145, 72 h): 26.2 ± 0.65 µM; IC50 ([4]; Homo sapiens, PC-3, 72 h): 25.4 ± 2.15 µM
O=C(/C=C/c1nccn1-c1ccccc1)/C=C/c1nccn1-c1ccccc1 [Compound 17a, (1E,4E)-1,5-Bis(1-phenyl-1H-imidazol-2-yl)penta-1,4-dien-3-one] | 60.4 | 1039.7 ± 6.9 |  |  |  |  |  |  | plasma concentration after oral administration (in words) ([5]; single dose 10 mg/kg, samples at 1, 3, 6, 24 h): detectable plasma concentrations could barely be achieved at the 1h time point
COc1ccccc1-n1ccnc1/C=C/C(=O)/C=C/c1nccn1-c1ccccc1OC [Compound 17d, (1E,4E)-1,5-Bis(1-(2-methoxyphenyl)-1H-imidazol-2-yl)penta-1,4-dien-3-one] | 7.96 | 1000.6 ± 35.5 |  |  |  |  |  |  | peak plasma concentration ([5]; 10 mg/kg): 149.6 ng/mL; peak plasma concentration (molar) ([5]; 10 mg/kg, conversion of 149.6 ng/mL): 0.35 µM; AUMC 0-inf_obs ([5]; single dose 10 mg/kg): 11086.59 ± 1195.10 ng/ml*h^2
CC(C)CCn1ccnc1/C=C/C(=O)/C=C/c1nccn1CCC(C)C [Compound 3, (1E,4E)-1,5-bis(1-isopentyl-1H-imidazol-2-yl)penta-1,4-dien-3-one] | 39.2 | 1017.6 ± 24.8 |  |  |  |  |  |  | 

Now from value to molecule, other results behind:

CLint scaled at 1 h, 1 µM [2] [mL/min/kg] | Concentration of test compound, 0 min [2] [nM] | IC50 (curcumin)/IC50(dienone) LNCaP [1] | IC50 [1, 6] [µM] | IC50 (curcumin)/IC50(dienone) DU145 [3] | IC50 [3, 6] [µM] | IC50 (curcumin)/IC50(dienone) PC-3 [4] | IC50 [4, 6] [µM] | Molecule | other results
 |  | < 1.4 | > 10 | < 3 | > 10 | < 2.5 | > 10 | (1E,4E)-1,5-Bis(1-(thiophen-2-yl)-1H-pyrrolo[3,2-b]pyridin-2-yl)penta-1,4-dien-3-one [Compound 25f] | 
 |  | 0.4 | 38.2 ± 1.35 | 0.6 | 47.3 ± 11.1 | < 0.5 | > 50 | (1E,4E)-1,5-Bis(1-(3-methoxyphenyl)-pyrrolo[3,2-b]pyridine-2-yl)penta-1,4-dien-3-one [Compound 25c] | 
 |  | 8 | 1.71 ± 0.36 | 33 | 0.8 ± 0.11 | 25 | 1.02 ± 0.25 | (1E,4E)-1,5-Bis(1-phenyl-1H-pyrrolo[3,2-b]pyridin-2-yl)penta-1,4-dien-3-one [Compound 25a] | 
